Measurements from different studies.
Lines come from different studies, so protocols differ.
Target: Prostaglandin G/H synthase 2 (PTGS2, Homo sapiens, UniProt P35354)
Read-out: enzyme activity
Action: inhibitor
Residues used in one study (P35354 18-604): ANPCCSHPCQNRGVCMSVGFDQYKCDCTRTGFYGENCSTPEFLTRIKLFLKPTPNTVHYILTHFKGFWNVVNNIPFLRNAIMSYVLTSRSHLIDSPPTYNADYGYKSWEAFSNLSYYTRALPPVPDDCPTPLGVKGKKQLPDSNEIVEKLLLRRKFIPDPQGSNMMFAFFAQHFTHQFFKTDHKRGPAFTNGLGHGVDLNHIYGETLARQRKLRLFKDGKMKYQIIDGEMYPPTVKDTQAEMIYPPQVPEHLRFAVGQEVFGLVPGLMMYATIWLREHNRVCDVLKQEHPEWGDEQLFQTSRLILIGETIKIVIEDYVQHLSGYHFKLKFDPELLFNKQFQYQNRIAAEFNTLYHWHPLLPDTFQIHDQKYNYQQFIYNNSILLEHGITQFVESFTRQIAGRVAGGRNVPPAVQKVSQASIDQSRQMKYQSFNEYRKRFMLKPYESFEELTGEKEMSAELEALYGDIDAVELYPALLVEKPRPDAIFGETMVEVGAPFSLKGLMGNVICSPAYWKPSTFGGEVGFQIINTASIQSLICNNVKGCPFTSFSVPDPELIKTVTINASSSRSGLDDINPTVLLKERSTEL

| SMILES | assay | IC50 |
| --- | --- | --- |
| CC1=NN(c2cccc(Cl)c2)C(=O)/C1=C\c1cn(-c2nc(N3CCCCC3)nc(N3CCOCC3)n2)c2ccccc12 |  | 0.05 µM |
| CS(=O)(=O)c1ccc(-c2ncc(Cl)cc2-c2nc3ccccc3s2)cc1 | absorbance | 0.23 µM |
| Cc1cccc2nc(-c3ccc(S(C)(=O)=O)cc3)c(Nc3ccc(Cl)cc3)n12 |  | 0.08 µM |
| CCn1c(-c2nc3ccc(C(=O)N4CCCC(N)C4)cc3n2C)cc2ccccc21 (centres unmarked) |  | > 100 µM |
| CC(=O)c1cccc(/N=N/c2cc(/C=C/C(=O)O)ccc2O)c1 |  | > 100 µM |
| CC(C)Cc1ccc(-c2nn(-c3ccc(S(C)(=O)=O)cc3)cc2/C=N\N=C2/NC(=O)CS2)cc1 |  | 0.756 µM |
| Cc1cccc2nc(-c3ccc(S(C)(=O)=O)cc3)c(Nc3ccc(F)cc3)n12 |  | 0.08 µM |
| O=C(O)c1ccc(O)cc1 | absorbance | 19.5 µM |
| Cc1cccn2c(Nc3ccccc3)c(-c3ccc(S(C)(=O)=O)cc3)nc12 |  | 0.08 µM |
| C=C[C@@]1(C)C=C2CC[C@@H]3[C@](C)(CCC[C@@]3(C)C(=O)O)[C@H]2CC1 | absorbance | 18.5 µM |
| O=C1/C(=C\c2cn(-c3nc(N4CCOCC4)nc(N4CCOCC4)n3)c3ccccc23)c2ccccc2N1c1c(Cl)cccc1Cl |  | 0.4 µM |
| CS(=O)(=O)c1ccc(-c2nc3ccccn3c2Nc2ccc(F)cc2)cc1 |  | 0.1 µM |
| CC(C)Cc1ccc(-c2nn(-c3ccc(S(C)(=O)=O)cc3)cc2/C=N/N=c2\[nH]c(-c3ccc([N+](=O)[O-])cc3)cs2)cc1 |  | 0.817 µM |
| Cc1ccn2c(Nc3ccc(Cl)cc3)c(-c3ccc(S(C)(=O)=O)cc3)nc2c1 |  | 0.08 µM |
| O=C(O)/C=C/c1ccc(O)cc1 |  | > 100 µM |
| COC(=O)c1cc(O)c(O)c(O)c1 |  | 17.9 µM |

| SMILES | assay | IC50 |
| --- | --- | --- |
| CC1=NN(c2cccc(Cl)c2)C(=O)/C1=C\c1cn(-c2nc(N3CCCCC3)nc(N3CCCCC3)n2)c2ccccc12 |  | 0.1 µM |
| Cc1ccc(Nc2c(-c3ccc(S(C)(=O)=O)cc3)nc3ccccn23)cc1 |  | 0.1 µM |
| CC(C)Cc1ccc(-c2nn(-c3ccc(S(C)(=O)=O)cc3)cc2/C=N/N=c2\[nH]c(-c3ccc(Br)cc3)cs2)cc1 |  | 3.01 µM |
| COc1ccc(Nc2c(-c3ccc(S(C)(=O)=O)cc3)nc3ccccn23)cc1 |  | 0.39 µM |
| O=Cc1cn(-c2nc(N3CCCCC3)nc(N3CCCCC3)n2)c2ccccc12 |  | 7 µM |
| Cc1ccc(-c2nc3ccccc3s2)c(-c2ccc(S(N)(=O)=O)cc2)c1 | absorbance | 0.25 µM |
| CC1=NN(c2cccc(Cl)c2)C(=O)/C1=C\c1cn(-c2nc(N3CCCC3)nc(N3CCOCC3)n2)c2ccccc12 |  | 1 µM |
| COc1ccc(-c2nn(-c3ccc(S(C)(=O)=O)cc3)cc2C=N/N=c2\[nH]c(-c3ccc([N+](=O)[O-])cc3)cs2)cc1 |  | 8.83 µM |
| CS(=O)(=O)c1ccc(-c2ncccc2-c2nc3ccccc3s2)cc1 | absorbance | 0.86 µM |
| CC1=NN(c2cccc(Cl)c2)C(=O)/C1=C\c1cn(-c2nc(N3CCOCC3)nc(N3CCOCC3)n2)c2ccccc12 |  | 0.02 µM |
| COc1ccc(-c2cc(=O)c3c(O)cc(O[C@@H]4O[C@H](CO)[C@@H](O)[C@H](O)[C@H]4O)cc3o2)cc1O | absorbance | 0.973 µM |
| O=C1/C(=C\c2cn(-c3nc(N4CCCCC4)nc(N4CCOCC4)n3)c3ccccc23)c2ccccc2N1c1c(Cl)cccc1Cl |  | 1 µM |
| CS(=O)(=O)c1ccc(-n2cc(/C=N/N=c3\[nH]c(-c4ccc([N+](=O)[O-])cc4)cs3)c(-c3ccc([N+](=O)[O-])cc3)n2)cc1 |  | 15.5 µM |
| O=C1Nc2ccccc2/C1=C/c1cn(-c2nc(N3CCOCC3)nc(N3CCOCC3)n2)c2ccccc12 |  | 1 µM |
| Cc1ccc(Nc2c(-c3ccc(S(C)(=O)=O)cc3)nc3c(C)cccn23)cc1 |  | 0.07 µM |
| CC(=O)c1ccc(N=Nc2c(C(=O)O)cc(O)c(O)c2O)cc1 |  | 6.11 µM |
